Results on 9 molecules are retold here after PMC2721324 (Bioorganic & medicinal chemistry letters, 2009).

Molecules are shown by their SMILES. Read-outs that look alike come from different tables or passages of the source.

The target in assay [1] is T1, human P2Y2 receptor (Homo sapiens, UniProt P41231). The note with it: cited from earlier work; for EC50: read-out: Reference comp. (X = OCH2) EC50, native riboside, NE = no effect at 10 μM.
The target of assay [2] is T2, human P2Y4 receptor (Homo sapiens, UniProt P51582). The note with it: cited from earlier work; for EC50: read-out: Reference comp. (X = OCH2) EC50, native riboside, NE = no effect at 10 μM.
In assay [3] the target is T1, human P2Y2 receptor. Format: cell-based. The note with it: for agonist character (full or partial agonist): relative to UTP. In a few lines:
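PLC activation via Gq in 1321N1 human astrocytoma cells stably expressing recombinant human P2Y2 receptor. The parent cells lack a native nucleotide response. Concentration–effect curves were generated for each test compound, and the maximal response was expressed as a percentage of the UTP effect (UTP = 100%) to classify full or partial agonism.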

Assay [4] addresses T2, human P2Y4 receptor. Format: cell-based. The note with it: stimulation of PLC, NE = no effect at 10 μM. A digest of the protocol: (§1)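 Recombinant human P2Y4 or P2Y6 receptor, Gq-coupled, was stably expressed in 1321N1 human astrocytoma cells, which lack a native nucleotide response. Phospholipase C activation was measured over concentration–effect curves for each test compound. EC50 is the concentration giving 50% of the maximal effect, reported as mean ± standard error.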

In assay [5] the target is T3, human P2Y6 receptor (Homo sapiens, UniProt Q15077). The assay is classed as cell-based. A digest of the protocol:
as §1

Assay [6] concerns the target T3, human P2Y6 receptor. The conditions noted are these: read-out: Reference comp. (X = OCH2) EC50, native riboside, NE = no effect at 10 μM; cited from earlier work.

T3 sequence (Q15077 whole entry): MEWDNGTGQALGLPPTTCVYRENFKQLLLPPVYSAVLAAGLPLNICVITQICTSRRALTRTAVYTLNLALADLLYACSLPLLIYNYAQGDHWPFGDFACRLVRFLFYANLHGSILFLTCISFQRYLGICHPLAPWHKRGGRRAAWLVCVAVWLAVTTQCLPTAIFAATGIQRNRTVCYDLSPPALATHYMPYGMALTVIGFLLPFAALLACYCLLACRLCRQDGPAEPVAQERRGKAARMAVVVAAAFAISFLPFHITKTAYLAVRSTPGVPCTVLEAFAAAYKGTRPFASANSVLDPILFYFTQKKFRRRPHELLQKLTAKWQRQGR
T2 sequence (P51582 whole entry): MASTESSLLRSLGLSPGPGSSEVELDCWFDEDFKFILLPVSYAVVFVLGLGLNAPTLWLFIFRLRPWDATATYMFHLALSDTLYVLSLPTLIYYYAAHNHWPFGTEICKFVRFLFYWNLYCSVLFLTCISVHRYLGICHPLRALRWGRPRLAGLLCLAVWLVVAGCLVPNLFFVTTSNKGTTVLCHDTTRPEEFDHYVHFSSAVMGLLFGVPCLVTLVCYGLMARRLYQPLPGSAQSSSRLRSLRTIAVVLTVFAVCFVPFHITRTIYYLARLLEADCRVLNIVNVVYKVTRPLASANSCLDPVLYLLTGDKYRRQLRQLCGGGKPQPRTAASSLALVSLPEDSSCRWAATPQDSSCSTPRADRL
T1 sequence (P41231 whole entry): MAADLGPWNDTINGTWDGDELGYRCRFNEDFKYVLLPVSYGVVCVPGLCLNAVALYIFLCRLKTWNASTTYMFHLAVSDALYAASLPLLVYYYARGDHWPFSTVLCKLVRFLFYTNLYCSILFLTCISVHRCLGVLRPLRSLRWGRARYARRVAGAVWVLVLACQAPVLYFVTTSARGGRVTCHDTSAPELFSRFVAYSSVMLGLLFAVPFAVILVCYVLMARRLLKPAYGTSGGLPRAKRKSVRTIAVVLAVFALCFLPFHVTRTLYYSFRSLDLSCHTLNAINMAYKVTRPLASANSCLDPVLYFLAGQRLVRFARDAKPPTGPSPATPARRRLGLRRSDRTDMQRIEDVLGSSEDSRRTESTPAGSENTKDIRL

The term EC50 denotes the concentration needed to bring the measured effect to its halfway point. As to `Nc1ncnc2c1ncn2[C@@H]1O[C@H](COP(=O)(O)OP(=O)(O)OP(=O)(O)O)[C@@H](O)[C@H]1O` [ATP], the EC50 on human P2Y2 receptor [1] was 85 ± 12 nM. Moreover, the “Reference comp. (X = OCH2) activity” value on human P2Y4 receptor [2] (native riboside) was “Antagonist[12]”.

In the case of `O=c1ccn([C@@H]2O[C@H](/C=C/P(=O)(O)OP(=O)(O)OP(=O)(O)O)[C@@H](O)[C@H]2O)c(=O)[nH]1` [Compound 3, uridine 5′-(diphospho)-vinylphosphonate], the “reduction of potency relative to ATP or UTP” value on human P2Y2 receptor [3] (range over compounds 1, 2 and 3) was 16–176 fold. For the same molecule, the “agonist character (full or partial agonist)” value (“agonist character” below) on human P2Y2 receptor [3] is listed as “Full agonist activity”.

Consider `O=c1ccn([C@@H]2O[C@H](CP(=O)(O)OP(=O)(O)O)[C@@H](O)[C@H]2O)c(=O)[nH]1` [Compound 4, uridine 5′-phospho-phosphonate], for which the “maximal effect relative to that of UTP” value on human P2Y2 receptor [3] (effect of UTP = 100%) was no more than 50%. The figures for the “agonist character” value on human P2Y2 receptor [3] and at human P2Y6 receptor [5] were “partial ag” and “full agonist”, respectively. In addition, the half-maximal effective concentration (EC50) on human P2Y4 receptor [4] was greater than 10 µM. For the same molecule, the “potency less than UDP” value on human P2Y6 receptor [5] is recorded as “approximately 40 fold”.

For `O=c1ccn([C@@H]2O[C@H](COP(=O)(O)OP(=O)(O)C[C@H]3O[C@@H](n4ccc(=O)[nH]c4=O)[C@H](O)[C@@H]3O)[C@@H](O)[C@H]2O)c(=O)[nH]1` [Compound 5, di-(uridine- phosphonate)], the EC50 is greater than 10 µM on human P2Y4 receptor [4] and greater than 10 µM on human P2Y6 receptor [5] (stimulation of PLC, mean ± standard error, NE = no effect at 10 μM).

`O=c1ccn([C@@H]2O[C@H](CCP(=O)(O)O)[C@@H](O)[C@H]2O)c(=O)[nH]1` [Compound 7, uridine 5 ′-methylene-phosphonate]: the “agonist character” value on human P2Y2 receptor [3] is recorded as “partial ag”. On human P2Y4 receptor [4] (listed as 5′-methylphosphonate equivalent of UMP), the EC50 result was “inactive”.

Take `O=c1ccn([C@@H]2O[C@H](COP(=O)(O)OP(=O)(O)O)[C@@H](O)[C@H]2O)c(=O)[nH]1` [UDP]: the results for the EC50 at human P2Y2 receptor [1], at human P2Y4 receptor [2] and on human P2Y6 receptor [6] were greater than 10000 nM, greater than 10 µM and 46 ± 20 nM, respectively.

With `O=c1ccn([C@@H]2O[C@H](COP(=O)(O)O)[C@@H](O)[C@H]2O)c(=O)[nH]1` [UMP], at human P2Y2 receptor [1] (native riboside, NE = no effect at 10 μM), the “Reference comp. (X = OCH2) EC50” value is “no effect”. In addition, the EC50 at human P2Y2 receptor [1] was greater than 10000 nM; on human P2Y4 receptor [2] it was greater than 10 µM; at human P2Y6 receptor [6], greater than 10000 nM.

As to `O=c1ccn([C@@H]2O[C@H](COP(=O)(O)OP(=O)(O)OP(=O)(O)O)[C@@H](O)[C@H]2O)c(=O)[nH]1` [UTP], the EC50 is 49 ± 12 nM on human P2Y2 receptor [1], 0.073 ± 0.02 µM at human P2Y4 receptor [2] and greater than 10000 nM at human P2Y6 receptor [6].

Regarding `O=c1ccn([C@@H]2O[C@H](COP(=O)(O)OP(=O)(O)OC[C@H]3O[C@@H](n4ccc(=O)[nH]c4=O)[C@H](O)[C@@H]3O)[C@@H](O)[C@H]2O)c(=O)[nH]1` [Up2U], the EC50 at human P2Y2 receptor [1] is greater than 10000 nM; on human P2Y4 receptor [2], greater than 10 µM; at human P2Y6 receptor [6], 1260 ± 170 nM.
